Converted amounts (≈) assume the structure as drawn.
Columns and labels:
Streptococcus pneumoniae = assay: Antibacterial activity against Streptococcus pneumoniae ATCC 49619 assessed as reduction in bacterial growth by CLSI method based broth microdilution assay; format: functional
How it was run: (§1)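 MIC by broth microdilution following CLSI guidelines for culturing and susceptibility testing; each determination run in triplicate. Agar dilution was used instead only ahead of frequency-of-resistance work.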

[1] = Thermodynamic solubility of compound at physiological pH; format: physicochemical; details: read-out: Therm_solubility
[2] = Cytotoxicity against human HepG2 cells; format: cell-based
[3] = Lipophilicity, logD of the compound at pH 7.4; format: physicochemical; details: buffer
Staphylococcus aureus [4] = assay: Antibacterial activity against Staphylococcus aureus ATCC 29213 assessed as reduction in bacterial growth by CLSI method based broth microdilution assay; format: functional
Staphylococcus aureus [5] = assay: Antibacterial activity against methicillin-resistant Staphylococcus aureus VRS8 assessed as reduction in bacterial growth by CLSI method based broth microdilution assay; format: functional
Cytochrome P450 3A4 = Cytochrome P450 3A4 (Homo sapiens, UniProt P08684); assay: Inhibition of CYP3A4 (unknown origin)
Neisseria gonorrhoeae = assay: Antibacterial activity against Neisseria gonorrhoeae assessed as reduction in bacterial growth by CLSI method based broth microdilution assay; format: functional; how it was run: as §1
Cytochrome P450 2C9 = Cytochrome P450 2C9 (Homo sapiens, UniProt P11712); assay: Inhibition of CYP2C9 (unknown origin)
Staphylococcus aureus [6] = assay: Antibacterial activity against methicillin-resistant Staphylococcus aureus NRS74 assessed as reduction in bacterial growth by CLSI method based broth microdilution assay; format: functional
Staphylococcus aureus [7] = assay: Antibacterial activity against fluoroquinolone and multidrug-resistant Staphylococcus aureus assessed as reduction in bacterial growth by CLSI method based broth microdilution assay; format: functional
How it was run: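 Run to CLSI guidelines by broth microdilution, in triplicate. Growth was read to give the MIC.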

Cytochrome P450 2D6 = Cytochrome P450 2D6 (Homo sapiens, UniProt P10635); assay: Inhibition of CYP2D6 (unknown origin)
Cytochrome P450 1A2 = target: T1, Cytochrome P450 1A2 (Homo sapiens, UniProt P05177); assay: Inhibition of CYP1A2 (unknown origin)
T1 sequence (P05177 whole entry): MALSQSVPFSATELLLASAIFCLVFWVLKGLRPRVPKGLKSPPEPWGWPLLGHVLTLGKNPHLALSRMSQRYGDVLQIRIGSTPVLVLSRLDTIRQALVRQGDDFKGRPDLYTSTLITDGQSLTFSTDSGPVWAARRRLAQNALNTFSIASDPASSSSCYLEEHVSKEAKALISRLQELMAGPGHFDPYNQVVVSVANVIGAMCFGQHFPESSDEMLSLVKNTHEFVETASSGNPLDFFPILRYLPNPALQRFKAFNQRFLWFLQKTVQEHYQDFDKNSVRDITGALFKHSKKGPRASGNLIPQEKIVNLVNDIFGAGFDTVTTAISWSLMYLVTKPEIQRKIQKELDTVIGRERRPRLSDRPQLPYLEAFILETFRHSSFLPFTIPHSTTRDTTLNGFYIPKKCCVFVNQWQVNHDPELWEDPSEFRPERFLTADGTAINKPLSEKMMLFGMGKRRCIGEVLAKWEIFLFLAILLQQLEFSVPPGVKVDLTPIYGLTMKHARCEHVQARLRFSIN

Cytochrome P450 2C19 = Cytochrome P450 2C19 (Homo sapiens, UniProt P33261); assay: Inhibition of CYP2C19 (unknown origin)
hERG (KCNH2) = hERG (KCNH2) (Homo sapiens, UniProt Q12809); assay: Inhibition of human ERG at 100 uM relative to control
[8] = target: Voltage-gated inwardly rectifying potassium channel KCNH2 (Homo sapiens, UniProt Q12809)
Chain of Voltage-gated inwardly rectifying potassium channel KCNH2 (Q12809 whole entry): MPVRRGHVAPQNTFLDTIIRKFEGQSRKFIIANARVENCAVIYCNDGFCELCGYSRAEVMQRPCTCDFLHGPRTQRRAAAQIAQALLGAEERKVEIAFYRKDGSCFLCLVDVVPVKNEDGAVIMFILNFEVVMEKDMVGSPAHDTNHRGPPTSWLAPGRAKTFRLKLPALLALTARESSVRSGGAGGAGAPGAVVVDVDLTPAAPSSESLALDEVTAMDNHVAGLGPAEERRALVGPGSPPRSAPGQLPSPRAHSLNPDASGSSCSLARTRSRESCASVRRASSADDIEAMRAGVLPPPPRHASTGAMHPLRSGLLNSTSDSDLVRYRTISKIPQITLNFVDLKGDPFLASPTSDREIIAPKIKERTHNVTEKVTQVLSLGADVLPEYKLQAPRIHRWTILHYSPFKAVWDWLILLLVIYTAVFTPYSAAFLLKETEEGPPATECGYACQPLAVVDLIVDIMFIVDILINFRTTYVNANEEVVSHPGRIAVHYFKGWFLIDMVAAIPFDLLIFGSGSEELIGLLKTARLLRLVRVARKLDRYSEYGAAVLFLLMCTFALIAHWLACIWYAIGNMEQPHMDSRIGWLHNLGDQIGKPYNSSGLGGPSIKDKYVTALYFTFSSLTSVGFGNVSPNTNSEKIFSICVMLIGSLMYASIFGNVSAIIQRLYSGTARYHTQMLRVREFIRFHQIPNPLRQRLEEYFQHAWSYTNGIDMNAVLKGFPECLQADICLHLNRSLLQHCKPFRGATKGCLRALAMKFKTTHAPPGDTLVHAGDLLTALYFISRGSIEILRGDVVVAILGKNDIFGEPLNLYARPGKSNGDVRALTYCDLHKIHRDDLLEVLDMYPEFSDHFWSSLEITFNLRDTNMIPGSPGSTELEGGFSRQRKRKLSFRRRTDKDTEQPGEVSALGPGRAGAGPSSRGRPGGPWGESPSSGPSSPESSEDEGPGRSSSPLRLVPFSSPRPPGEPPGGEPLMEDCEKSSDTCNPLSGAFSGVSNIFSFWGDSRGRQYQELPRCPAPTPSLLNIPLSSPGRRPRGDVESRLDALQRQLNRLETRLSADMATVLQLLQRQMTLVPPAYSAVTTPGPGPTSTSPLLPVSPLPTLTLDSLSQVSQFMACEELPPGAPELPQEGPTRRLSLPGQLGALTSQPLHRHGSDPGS

Chain of Cytochrome P450 2C9 (P11712 whole entry): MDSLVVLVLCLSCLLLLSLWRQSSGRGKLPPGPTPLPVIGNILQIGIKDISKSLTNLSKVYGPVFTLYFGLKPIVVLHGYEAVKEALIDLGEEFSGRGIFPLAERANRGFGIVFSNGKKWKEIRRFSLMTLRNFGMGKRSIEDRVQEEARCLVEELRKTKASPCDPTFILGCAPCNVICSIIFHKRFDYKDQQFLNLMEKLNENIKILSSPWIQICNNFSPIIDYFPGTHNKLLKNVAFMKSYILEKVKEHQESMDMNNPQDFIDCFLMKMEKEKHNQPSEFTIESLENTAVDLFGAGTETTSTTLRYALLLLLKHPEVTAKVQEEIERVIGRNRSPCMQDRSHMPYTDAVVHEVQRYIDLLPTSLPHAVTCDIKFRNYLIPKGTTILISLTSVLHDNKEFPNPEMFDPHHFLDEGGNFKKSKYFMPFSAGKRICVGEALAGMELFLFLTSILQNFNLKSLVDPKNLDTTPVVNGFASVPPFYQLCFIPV
Chain of Cytochrome P450 3A4 (P08684 whole entry): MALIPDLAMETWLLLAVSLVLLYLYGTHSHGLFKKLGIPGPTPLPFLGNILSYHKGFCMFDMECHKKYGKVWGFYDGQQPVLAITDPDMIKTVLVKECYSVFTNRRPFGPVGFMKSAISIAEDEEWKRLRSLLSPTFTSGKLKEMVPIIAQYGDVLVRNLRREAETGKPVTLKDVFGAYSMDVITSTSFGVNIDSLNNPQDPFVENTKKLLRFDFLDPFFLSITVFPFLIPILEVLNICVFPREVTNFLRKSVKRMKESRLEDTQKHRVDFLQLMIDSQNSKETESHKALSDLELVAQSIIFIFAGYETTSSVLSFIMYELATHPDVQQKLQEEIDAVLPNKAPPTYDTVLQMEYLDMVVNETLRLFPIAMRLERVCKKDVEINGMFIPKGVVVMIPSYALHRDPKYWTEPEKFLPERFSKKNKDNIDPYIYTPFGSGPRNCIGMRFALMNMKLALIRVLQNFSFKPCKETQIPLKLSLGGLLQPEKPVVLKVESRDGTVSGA
Chain of Cytochrome P450 2C19 (P33261 whole entry): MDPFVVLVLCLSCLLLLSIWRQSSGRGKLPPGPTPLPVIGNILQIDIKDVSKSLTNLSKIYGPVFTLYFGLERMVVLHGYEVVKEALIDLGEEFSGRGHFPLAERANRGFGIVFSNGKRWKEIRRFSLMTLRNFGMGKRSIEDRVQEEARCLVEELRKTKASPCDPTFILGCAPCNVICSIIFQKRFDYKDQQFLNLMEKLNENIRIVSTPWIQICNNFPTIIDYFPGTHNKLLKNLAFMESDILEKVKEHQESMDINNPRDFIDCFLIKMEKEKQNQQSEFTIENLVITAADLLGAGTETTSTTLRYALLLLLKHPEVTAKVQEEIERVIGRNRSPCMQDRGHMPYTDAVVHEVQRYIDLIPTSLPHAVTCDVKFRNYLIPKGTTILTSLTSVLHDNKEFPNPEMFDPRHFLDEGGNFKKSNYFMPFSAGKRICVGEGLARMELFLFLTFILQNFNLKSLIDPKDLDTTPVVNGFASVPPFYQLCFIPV
Chain of Cytochrome P450 2D6 (P10635 whole entry): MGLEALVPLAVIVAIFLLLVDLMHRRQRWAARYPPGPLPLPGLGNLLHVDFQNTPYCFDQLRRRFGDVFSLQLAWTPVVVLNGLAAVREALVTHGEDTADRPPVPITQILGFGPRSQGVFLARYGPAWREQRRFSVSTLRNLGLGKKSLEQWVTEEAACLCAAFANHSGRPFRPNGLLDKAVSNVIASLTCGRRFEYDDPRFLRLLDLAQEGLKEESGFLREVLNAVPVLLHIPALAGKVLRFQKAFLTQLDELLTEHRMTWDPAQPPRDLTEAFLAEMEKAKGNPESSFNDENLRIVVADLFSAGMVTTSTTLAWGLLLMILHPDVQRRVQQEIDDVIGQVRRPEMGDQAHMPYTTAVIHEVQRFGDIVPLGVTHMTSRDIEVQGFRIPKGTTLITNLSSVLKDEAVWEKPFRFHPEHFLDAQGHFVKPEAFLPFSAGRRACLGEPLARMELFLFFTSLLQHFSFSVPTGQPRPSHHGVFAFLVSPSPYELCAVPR
Chain of hERG (KCNH2) (Q12809 whole entry): as the sequence (Q12809 whole entry) above

| SMILES | MIC (Streptococcus pneumoniae) [µg/mL] | solubility thermodynamic [1] | CC50 [2] [µg/mL] | logD [3] | MIC (Staphylococcus aureus [4]) [µg/mL] | also measured |
| --- | --- | --- | --- | --- | --- | --- |
| Cc1c(-c2ccc3[nH]cnc3c2)ccc2c3ocnc3c(=O)n(C3CC3)c12 | 0.25 (≈ 0.701 µM) | < 9 µg/mL | > 16 | 3.03 | 0.25 (≈ 0.701 µM) |  |
| Cc1c(-c2ccc3[nH]ncc3c2)ccc2c3ocnc3c(=O)n(C3CC3)c12 | 0.5 (≈ 1.4 µM) | 1.1 µg/mL | > 16 | 3.29 | 0.004 (≈ 0.0112 µM) |  |
| Cc1c(-c2ccc(N)nn2)ccc2c3ocnc3c(=O)n(C3CC3)c12 | > 64 |  |  |  | > 64 |  |
| Cc1nc2c(=O)n(C3CC3)c3c(C)c(-c4cc(F)c(N)cc4F)ccc3c2o1 |  |  |  |  | 0.03 (≈ 0.0787 µM) |  |
| Nc1cc(F)c(-c2ccc3c4ocnc4c(=O)n(C4CC4)c3c2Cl)cc1F |  |  |  |  | 0.25 (≈ 0.645 µM) |  |
| Cc1c(-c2cnc(N)nc2)ccc2c3ocnc3c(=O)n(C3CC3)c12 | 4 (≈ 12 µM) | 15 µg/mL | > 32 | 1.32 | 1 (≈ 3 µM) |  |
| Cc1c(-c2cc(F)c(CO)cc2F)ccc2c3ocnc3c(=O)n(C3CC3)c12 | 0.25 (≈ 0.654 µM) | 1.9 µg/mL | > 32 | 3.14 | 0.06 (≈ 0.157 µM) |  |
| Cc1c(-c2cc(F)c(C(=O)O)cc2F)ccc2c3ocnc3c(=O)n(C3CC3)c12 | > 128 |  |  |  | 64 (≈ 161 µM) |  |
| Cc1c(-c2cc(F)c(N)cc2F)ccc2c3ocnc3c(=O)n(C3CC3)c12 | 1 (≈ 2.72 µM) | 3 µM | > 128 | 2.96 | 0.03 (≈ 0.0817 µM) | MIC (Staphylococcus aureus [5]): 0.5 µg/mL (≈ 1.36 µM); IC50 (Cytochrome P450 3A4): > 30 µM; MIC (Neisseria gonorrhoeae): 0.06 µg/mL (≈ 0.163 µM); IC50 (Cytochrome P450 2C9): > 30000 nM; MIC (Staphylococcus aureus [6]): 0.06 µg/mL (≈ 0.163 µM); MIC90 (Staphylococcus aureus [7]): 0.25 µg/mL (≈ 0.681 µM); IC50 (Cytochrome P450 2D6): > 30 µM; IC50 (Cytochrome P450 1A2): > 30 µM; IC50 (Cytochrome P450 2C19): > 30000 nM; inhibition at 100 µM (hERG (KCNH2)): 3% |
| Cc1c(-c2ccc3c(c2)CNC3)ccc2c3ocnc3c(=O)n(C3CC3)c12 | 0.5 (≈ 1.4 µM) | 209 µg/mL | > 64 | 0.75 | 0.12 (≈ 0.336 µM) |  |
| Cc1c(-c2ccccc2)ccc2c3ocnc3c(=O)n(C3CC3)c12 | 4 (≈ 12.6 µM) |  |  |  | 1 (≈ 3.16 µM) |  |
| Cc1c(-c2ccc(N)cc2F)ccc2c3ocnc3c(=O)n(C3CC3)c12 | 1 (≈ 2.86 µM) | 1.1 µg/mL | 16 (≈ 45.8 µM) | 3.05 | 0.12 (≈ 0.343 µM) |  |
| Cc1c(-c2ccc(N)cc2)ccc2c3ocnc3c(=O)n(C3CC3)c12 | 4 (≈ 12.1 µM) |  |  | 2.59 | 0.5 (≈ 1.51 µM) |  |
| Cc1c(-c2ccc(N)c(F)c2)ccc2c3ocnc3c(=O)n(C3CC3)c12 | 2 (≈ 5.72 µM) |  | > 128 |  | 0.12 (≈ 0.343 µM) |  |
| Nc1cc(F)c(-c2nc3c(cc2F)c2ocnc2c(=O)n3C2CC2)cc1F |  |  |  |  | 128 (≈ 344 µM) |  |
| Cc1c(-c2cc(F)c(N)cc2F)ccc2c3oc(CN)nc3c(=O)n(C3CC3)c12 |  | 36 µg/mL | > 64 |  | 0.06 (≈ 0.151 µM) | MIC (Staphylococcus aureus [5]): 4 µg/mL (≈ 10.1 µM); IC50 (Cytochrome P450 3A4): 12.9 µM; IC50 (Cytochrome P450 2C9): 300 nM; MIC (Staphylococcus aureus [6]): 0.06 µg/mL (≈ 0.151 µM); IC50 (Cytochrome P450 2D6): 11.3 µM; IC50 (Cytochrome P450 1A2): 7.5 µM; IC50 (Cytochrome P450 2C19): 500 nM |
| Nc1cc(F)c(-c2ccc3c4ocnc4c(=O)n(C4CC4)c3c2)cc1F |  |  |  |  | 2 (≈ 5.66 µM) |  |
| CCn1c(=O)c2ncoc2c2cc(F)c(-c3cc(F)c(N)cc3F)c(C)c21 |  |  |  |  | 1 (≈ 2.68 µM) |  |
| Cc1c(-c2ccc3[nH]c(N)nc3c2)ccc2c3ocnc3c(=O)n(C3CC3)c12 | 0.25 (≈ 0.673 µM) | 16 µg/mL | > 32 | 2.52 | 0.25 (≈ 0.673 µM) |  |
| Cc1c(-c2ccc3nonc3c2)ccc2c3ocnc3c(=O)n(C3CC3)c12 | 4 (≈ 11.2 µM) | < 9 µg/mL | > 32 | 3.03 | 0.25 (≈ 0.698 µM) |  |
| Nc1cc(F)c(-c2cc3c(cc2F)c2ocnc2c(=O)n3C2CC2)cc1F |  |  |  |  | 0.25 (≈ 0.673 µM) |  |
| Cc1c(-c2ccc(C(C)N)cc2)ccc2c3ocnc3c(=O)n(C3CC3)c12 (configuration not stated) | 2 (≈ 5.56 µM) |  | > 32 |  | 0.5 (≈ 1.39 µM) |  |
| Cc1c(-c2cnc3[nH]ncc3c2)ccc2c3oc(CN)nc3c(=O)n(C3CC3)c12 |  | 618 µg/mL | > 128 |  | 0.25 (≈ 0.647 µM) | MIC (Staphylococcus aureus [5]): 2 µg/mL (≈ 5.18 µM); IC50 [8]: 45.1 µM; MIC (Staphylococcus aureus [6]): 2 µg/mL (≈ 5.18 µM) |
| C[C@H]1COc2c(-c3cc(F)c(N)cc3F)ccc3c4ocnc4c(=O)n1c23 |  |  |  |  | 0.5 (≈ 1.35 µM) |  |
| Cc1c(-c2ccc3[nH]ncc3c2)ccc2c3oc(CN)nc3c(=O)n(C3CC3)c12 |  | 10 µg/mL | 32 (≈ 83 µM) |  | 0.06 (≈ 0.156 µM) | MIC (Staphylococcus aureus [5]): 2 µg/mL (≈ 5.19 µM); IC50 (Cytochrome P450 3A4): 1.3 µM; IC50 (Cytochrome P450 2C9): 200 nM; MIC (Staphylococcus aureus [6]): 0.5 µg/mL (≈ 1.3 µM); IC50 (Cytochrome P450 2D6): 12.7 µM; IC50 (Cytochrome P450 1A2): 12.3 µM; IC50 (Cytochrome P450 2C19): 800 nM |
| CCn1c(=O)c2ncoc2c2ccc(-c3cc(F)c(N)cc3F)c(C)c21 |  |  |  |  | 2 (≈ 5.63 µM) |  |
| Cc1c(-c2cnc(N)cn2)ccc2c3ocnc3c(=O)n(C3CC3)c12 | > 128 | 6.8 µg/mL |  | 1.46 | 64 (≈ 192 µM) |  |
| Cc1c(-c2ccc(N)c(C#N)c2)ccc2c3ocnc3c(=O)n(C3CC3)c12 | 0.25 (≈ 0.701 µM) |  | > 4 | 2.94 | 0.06 (≈ 0.168 µM) |  |
